The values below come from ChEMBL document CHEMBL1123201, “7-(Trifluoromethyl)-4-aminoquinoline hypotensives: novel peripheral sympatholytics” (J Med Chem, 1986).

Each structure is given as a SMILES string.

For data set [1], the system named is Rattus norvegicus. The experiment in a line: Compound was tested for hypotensive activity by measuring the average change in mean arterial blood pressure in mmHg after 4 hr at 1.5 mg/Kg oral dosing of a conscious rat. It counts as functional, Artery. The procedure, abridged:
(§1)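 Restrained (towel-wrapped, to raise sympathetic tone) conscious female Sprague-Dawley rats with chronic indwelling aortic cannulas exteriorized at the nape; blood pressure recorded directly by transducer before and 4 and 24 h after oral dosing. Compound suspended in carboxymethylcellulose vehicle, 10 mL/kg; doses 50 to 0.05 mg/kg. Two rats averaged per time point; average change ≥5 mmHg taken as significant (p < 0.05).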

Data set [2] relates to Rattus norvegicus. The data set can be described thus: Compound was tested for hypotensive activity by measuring the average change in mean arterial blood pressure in mmHg after 24 hr at 0.5 mg/Kg oral dosing of a conscious rat. It counts as functional, Artery. The essentials:
as §1

Data set [3] relates to Rattus norvegicus. The data set can be described thus: Compound was tested for hypotensive activity by measuring the average change in mean arterial blood pressure in mmHg after 4 hr at 15 mg/Kg oral dosing of a conscious rat. It is filed as functional, Artery. The essentials: as §1
Data set [4] deals with Rattus norvegicus. The data set can be described thus: Compound was tested for hypotensive activity by measuring the average change in mean arterial blood pressure in mmHg after 4 hr at 0.15 mg/Kg oral dosing of a conscious rat. It is filed as functional, Artery. The essentials:
as §1

For data set [5], the system named is Rattus norvegicus. The experiment in a line: Compound was tested for hypotensive activity by measuring the average change in mean arterial blood pressure in mmHg after 4 hr at 0.5 mg/Kg oral dosing of a conscious rat. It counts as functional, Artery. The procedure, abridged:
as §1

The test system of data set [6] is Rattus norvegicus. The experiment in a line: Compound was tested for hypotensive activity by measuring the average change in mean arterial blood pressure in mmHg after 4 hr at 0.05 mg/Kg oral dosing of a conscious rat. It is filed as functional, Artery. The essentials: as §1
Data set [7] relates to Rattus norvegicus. The experiment in a line: Compound was tested for hypotensive activity by measuring the average change in mean arterial blood pressure in mmHg after 24 hr at 0.15 mg/Kg oral dosing of a conscious rat. It is filed as functional, Artery. The procedure, abridged: as §1
Data set [8] is described as follows: Acute toxicity was determined in mice. It counts as organism-based. The conditions noted are these: mouse, in vivo.
Data set [9] deals with Rattus norvegicus. The data set can be described thus: Compound was tested for hypotensive activity by measuring the average change in mean arterial blood pressure in mmHg after 24 hr at 1.5 mg/Kg oral dosing of a conscious rat. It counts as functional, Artery. The procedure, abridged: as §1
For data set [10], the species on record is Mus musculus. The experiment in a line: Lowest dose of compound associated with clinical signs. It counts as functional.
The species entered for data set [11] is Mus musculus. The data set can be described thus: Lowest dose of compound associated with unacceptable clinical signs. It counts as functional.
The subject of data set [12] is Rattus norvegicus. The experiment in a line: Compound was tested for hypotensive activity by measuring the average change in mean arterial blood pressure in mmHg after 24 hr at 15 mg/Kg oral dosing of a conscious rat. It is filed as functional, Artery. The essentials:
as §1

The subject of data set [13] is Rattus norvegicus. The experiment in a line: Compound was tested for hypotensive activity by measuring the average change in mean arterial blood pressure in mmHg after 24 hr at 0.05 mg/Kg oral dosing of a conscious rat. It is filed as functional, Artery. The procedure, abridged:
as §1

With `O=C(c1ccc(Nc2ccnc3cc(C(F)(F)F)ccc23)cc1)N1CCN(S(=O)(=O)c2ccc(F)cc2)CC1` [LOSULAZINE], the Activity with Rattus norvegicus [1] is on record as -17 mmHg; with Rattus norvegicus [2], -15 mmHg; with Rattus norvegicus [3] it was -19 mmHg; with Rattus norvegicus [4] it was -12 mmHg; with Rattus norvegicus [5] it was -10 mmHg; in the data set on Rattus norvegicus [6], -6 mmHg. Moreover, the Activity in the data set with Rattus norvegicus [7] is reported as -14 mmHg; with Rattus norvegicus [9], -21 mmHg; in the data set with Rattus norvegicus [12], -25 mmHg; with Rattus norvegicus [13] it was -2 mmHg. Also, in data set [8], the LD50 is greater than 3160 mg/kg. Besides, the figures for the Dose in the data set listed under Mus musculus [10] and in the data set listed under Mus musculus [11] were 100 mg/kg and greater than 3160 mg/kg, respectively.

The LD50 is the dose at which mortality reaches 50%. High values mean lower toxicity, low ones greater toxicity.
